Inhibition and IC50 data for nine compounds are collected here from ChEMBL document CHEMBL4190320, “Clathrodin, hymenidin and oroidin, and their synthetic analogues as inhibitors of the voltage-gated potassium channels” (Eur J Med Chem, 2017).

Experiment [1] deals with Potassium voltage-gated channel subfamily A member 1 (Rattus norvegicus) (UniProt P10499). The experiment in a line: Inhibition of rat Kv1.1 expressed in Xenopus laevis oocytes at 1 uM at -90 mV holding potential by two-electrode voltage clamp assay relative to control. The format is cell-based.
Experiment [2] has as its target Potassium voltage-gated channel subfamily A member 4 (Rattus norvegicus) (UniProt P15385). The experiment in a line: Inhibition of rat Kv1.4 expressed in Xenopus laevis oocytes at 1 uM at -90 mV holding potential by two-electrode voltage clamp assay relative to control. The format is cell-based.
Experiment [3] has as its target Potassium voltage-gated channel subfamily A member 4 (Homo sapiens, UniProt P22459). Description: Inhibition of human Kv1.4 expressed in CHO cells at -80 mV holding potential by whole cell automated patch clamp method. The format is cell-based. The method in brief: (§1)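 Human channels stably expressed in CHO cells, dissociated with 0.05% trypsin-EDTA, held in serum-free medium and resuspended in extracellular solution just before recording. Whole-cell QPatch recordings used a -80 mV holding potential and 500 ms steps to +30 mV at 0.067 Hz. Series resistance was 80% compensated with P/n leak subtraction. After 0.1% DMSO vehicle, four escalating concentrations were applied cumulatively.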

The target in experiment [4] is Potassium voltage-gated channel subfamily A member 2 (Rattus norvegicus) (UniProt P63142). Description: Inhibition of rat Kv1.2 expressed in Xenopus laevis oocytes at 1 uM at -90 mV holding potential by two-electrode voltage clamp assay relative to control. The format is cell-based. For orientation: In two-electrode clamp one electrode senses voltage and the other passes current.

In experiment [5] the target is Potassium voltage-gated channel subfamily A member 2 (Homo sapiens, UniProt P16389). Description: Inhibition of human Kv1.2 expressed in CHO cells at -80 mV holding potential by whole cell automated patch clamp method. The experiment is classed as cell-based. The method in brief: as §1
In general terms: Patch clamp records ionic current or voltage across a cell membrane.

In experiment [6] the target is Potassium voltage-gated channel subfamily A member 6 (Rattus norvegicus) (UniProt P17659). Description: Inhibition of rat Kv1.6 expressed in Xenopus laevis oocytes at 1 uM at -90 mV holding potential by two-electrode voltage clamp assay relative to control. The experiment is classed as cell-based.
Experiment [7] has as its target Potassium voltage-gated channel subfamily A member 5 (Rattus norvegicus) (UniProt P19024). Description: Inhibition of rat Kv1.5 expressed in Xenopus laevis oocytes at 1 uM at -90 mV holding potential by two-electrode voltage clamp assay relative to control. The experiment is classed as cell-based.
The target in experiment [8] is Potassium voltage-gated channel subfamily A member 5 (Homo sapiens, UniProt P22460). Description: Inhibition of human Kv1.5 expressed in CHO cells at -80 mV holding potential by whole cell automated patch clamp method. The experiment is classed as cell-based.
In experiment [9] the target is T1, Potassium voltage-gated channel subfamily A member 3 (Homo sapiens, UniProt P22001). Description: Inhibition of human Kv1.3 expressed in CHO cells at -80 mV holding potential by whole cell automated patch clamp method. The format is cell-based. The method in brief:
as §1

Experiment [10] deals with Potassium voltage-gated channel subfamily A member 1 (Homo sapiens, UniProt Q09470). The experiment in a line: Inhibition of human Kv1.1 expressed in CHO cells at -80 mV holding potential by whole cell automated patch clamp method. The experiment is classed as cell-based. The method, boiled down: as §1
Experiment [11] has as its system Potassium voltage-gated channel subfamily H member 1 (Homo sapiens). The experiment in a line: Inhibition of human Kv10.1 expressed in Xenopus laevis oocytes at 1 uM at -90 mV holding potential by two-electrode voltage clamp assay relative to control.
Experiment [12] deals with Potassium voltage-gated channel subfamily A member 6 (Homo sapiens, UniProt P17658). The experiment in a line: Inhibition of human Kv1.6 expressed in CHO cells at -80 mV holding potential by whole cell automated patch clamp method. The format is cell-based. The method in brief: as §1
Experiment [13] concerns the target T1, Potassium voltage-gated channel subfamily A member 3. Description: Inhibition of human Kv1.3 expressed in Xenopus laevis oocytes at 1 uM at -90 mV holding potential by two-electrode voltage clamp assay relative to control.

Calls of active or inactive are those of the source. No cut-off for these calls is given here. Bounds are passed on as bounds.

Potassium voltage-gated channel subfamily A member 5 (Rattus norvegicus), sequence (P19024 whole entry): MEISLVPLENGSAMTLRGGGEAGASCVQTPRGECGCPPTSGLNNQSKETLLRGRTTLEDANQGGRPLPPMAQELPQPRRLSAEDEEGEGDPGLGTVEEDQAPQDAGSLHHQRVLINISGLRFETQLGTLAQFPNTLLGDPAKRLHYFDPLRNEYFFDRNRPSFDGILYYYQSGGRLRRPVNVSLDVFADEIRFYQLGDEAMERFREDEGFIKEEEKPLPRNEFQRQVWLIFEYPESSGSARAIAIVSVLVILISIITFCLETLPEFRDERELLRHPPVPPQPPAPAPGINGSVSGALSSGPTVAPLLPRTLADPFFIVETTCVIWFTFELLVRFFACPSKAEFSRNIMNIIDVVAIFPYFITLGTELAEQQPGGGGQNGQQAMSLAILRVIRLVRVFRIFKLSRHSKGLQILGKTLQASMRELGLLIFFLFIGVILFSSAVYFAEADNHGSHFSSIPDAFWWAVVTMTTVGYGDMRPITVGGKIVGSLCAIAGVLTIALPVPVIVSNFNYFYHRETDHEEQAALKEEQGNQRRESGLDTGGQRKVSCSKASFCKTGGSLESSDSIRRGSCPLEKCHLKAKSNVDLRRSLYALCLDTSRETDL
Potassium voltage-gated channel subfamily A member 2 (Rattus norvegicus), sequence (P63142 whole entry): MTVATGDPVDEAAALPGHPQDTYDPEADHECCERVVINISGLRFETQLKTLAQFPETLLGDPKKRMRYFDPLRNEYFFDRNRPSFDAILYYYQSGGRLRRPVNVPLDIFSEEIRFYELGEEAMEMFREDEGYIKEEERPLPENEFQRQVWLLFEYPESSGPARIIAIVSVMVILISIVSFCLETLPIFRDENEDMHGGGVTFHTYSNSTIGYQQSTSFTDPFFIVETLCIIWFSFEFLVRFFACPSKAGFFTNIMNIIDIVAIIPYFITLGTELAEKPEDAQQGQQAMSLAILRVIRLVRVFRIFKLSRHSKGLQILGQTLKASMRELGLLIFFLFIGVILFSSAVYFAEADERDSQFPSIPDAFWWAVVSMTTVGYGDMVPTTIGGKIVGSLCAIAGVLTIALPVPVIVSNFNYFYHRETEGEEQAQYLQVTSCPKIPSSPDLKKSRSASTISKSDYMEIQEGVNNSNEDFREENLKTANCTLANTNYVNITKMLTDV
Potassium voltage-gated channel subfamily A member 1 (Rattus norvegicus), sequence (P10499 whole entry): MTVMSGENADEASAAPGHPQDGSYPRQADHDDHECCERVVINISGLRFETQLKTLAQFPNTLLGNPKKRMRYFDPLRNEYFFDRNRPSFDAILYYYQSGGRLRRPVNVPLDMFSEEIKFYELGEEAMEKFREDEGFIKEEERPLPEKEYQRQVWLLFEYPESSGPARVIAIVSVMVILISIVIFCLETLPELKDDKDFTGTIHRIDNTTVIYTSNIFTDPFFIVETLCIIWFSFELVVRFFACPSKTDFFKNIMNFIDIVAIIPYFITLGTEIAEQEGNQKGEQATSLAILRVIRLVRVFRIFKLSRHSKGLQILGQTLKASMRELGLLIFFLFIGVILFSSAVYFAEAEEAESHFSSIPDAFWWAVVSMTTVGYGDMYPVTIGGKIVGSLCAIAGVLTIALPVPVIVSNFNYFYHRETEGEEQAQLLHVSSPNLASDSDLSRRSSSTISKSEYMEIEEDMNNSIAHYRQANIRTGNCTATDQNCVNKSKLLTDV
Potassium voltage-gated channel subfamily A member 4 (Rattus norvegicus), sequence (P15385 whole entry): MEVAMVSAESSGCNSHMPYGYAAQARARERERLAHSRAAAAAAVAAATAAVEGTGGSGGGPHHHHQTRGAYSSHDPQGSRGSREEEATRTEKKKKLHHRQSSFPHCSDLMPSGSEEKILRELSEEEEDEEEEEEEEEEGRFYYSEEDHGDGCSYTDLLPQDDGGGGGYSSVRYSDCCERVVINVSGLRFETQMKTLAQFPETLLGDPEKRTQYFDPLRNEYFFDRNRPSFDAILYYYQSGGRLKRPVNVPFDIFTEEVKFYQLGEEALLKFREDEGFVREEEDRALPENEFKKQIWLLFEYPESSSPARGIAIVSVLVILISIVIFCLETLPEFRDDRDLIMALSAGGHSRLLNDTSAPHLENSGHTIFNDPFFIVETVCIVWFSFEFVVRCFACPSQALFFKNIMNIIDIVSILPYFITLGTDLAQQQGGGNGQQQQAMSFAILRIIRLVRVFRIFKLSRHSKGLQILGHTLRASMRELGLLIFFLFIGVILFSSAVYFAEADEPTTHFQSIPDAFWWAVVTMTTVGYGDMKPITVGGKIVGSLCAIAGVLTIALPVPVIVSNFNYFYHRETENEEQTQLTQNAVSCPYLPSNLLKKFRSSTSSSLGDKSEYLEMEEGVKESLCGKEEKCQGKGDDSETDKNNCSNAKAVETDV
Potassium voltage-gated channel subfamily A member 6 (Rattus norvegicus), sequence (P17659 whole entry): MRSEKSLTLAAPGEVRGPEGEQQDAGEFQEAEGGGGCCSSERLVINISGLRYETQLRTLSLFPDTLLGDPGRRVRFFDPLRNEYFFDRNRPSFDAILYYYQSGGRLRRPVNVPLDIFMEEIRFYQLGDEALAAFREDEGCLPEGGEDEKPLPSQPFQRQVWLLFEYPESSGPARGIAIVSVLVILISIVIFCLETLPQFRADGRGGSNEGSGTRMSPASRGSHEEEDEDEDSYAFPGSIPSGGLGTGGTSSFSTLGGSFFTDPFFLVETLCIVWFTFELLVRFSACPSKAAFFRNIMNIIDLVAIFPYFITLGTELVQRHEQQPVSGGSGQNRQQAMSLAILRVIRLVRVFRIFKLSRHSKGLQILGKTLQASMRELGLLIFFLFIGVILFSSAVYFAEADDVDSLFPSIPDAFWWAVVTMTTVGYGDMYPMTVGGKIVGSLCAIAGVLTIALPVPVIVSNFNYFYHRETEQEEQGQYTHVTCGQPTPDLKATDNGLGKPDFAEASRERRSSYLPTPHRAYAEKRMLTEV
T1 sequence (P22001 whole entry): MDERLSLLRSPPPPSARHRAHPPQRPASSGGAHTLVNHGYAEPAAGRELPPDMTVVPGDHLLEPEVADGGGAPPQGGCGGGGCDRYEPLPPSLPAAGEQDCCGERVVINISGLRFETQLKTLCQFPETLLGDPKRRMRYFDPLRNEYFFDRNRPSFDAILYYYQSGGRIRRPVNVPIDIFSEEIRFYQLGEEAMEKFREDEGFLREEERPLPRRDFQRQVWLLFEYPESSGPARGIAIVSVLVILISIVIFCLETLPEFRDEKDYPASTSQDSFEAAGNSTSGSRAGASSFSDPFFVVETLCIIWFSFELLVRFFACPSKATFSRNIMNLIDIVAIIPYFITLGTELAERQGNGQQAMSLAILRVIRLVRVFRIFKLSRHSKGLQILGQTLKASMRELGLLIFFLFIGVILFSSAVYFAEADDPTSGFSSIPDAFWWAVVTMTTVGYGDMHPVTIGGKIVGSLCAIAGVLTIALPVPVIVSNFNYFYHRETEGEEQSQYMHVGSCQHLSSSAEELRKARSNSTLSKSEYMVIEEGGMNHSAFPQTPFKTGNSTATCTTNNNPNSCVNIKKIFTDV
Potassium voltage-gated channel subfamily A member 6, sequence (P17658 whole entry): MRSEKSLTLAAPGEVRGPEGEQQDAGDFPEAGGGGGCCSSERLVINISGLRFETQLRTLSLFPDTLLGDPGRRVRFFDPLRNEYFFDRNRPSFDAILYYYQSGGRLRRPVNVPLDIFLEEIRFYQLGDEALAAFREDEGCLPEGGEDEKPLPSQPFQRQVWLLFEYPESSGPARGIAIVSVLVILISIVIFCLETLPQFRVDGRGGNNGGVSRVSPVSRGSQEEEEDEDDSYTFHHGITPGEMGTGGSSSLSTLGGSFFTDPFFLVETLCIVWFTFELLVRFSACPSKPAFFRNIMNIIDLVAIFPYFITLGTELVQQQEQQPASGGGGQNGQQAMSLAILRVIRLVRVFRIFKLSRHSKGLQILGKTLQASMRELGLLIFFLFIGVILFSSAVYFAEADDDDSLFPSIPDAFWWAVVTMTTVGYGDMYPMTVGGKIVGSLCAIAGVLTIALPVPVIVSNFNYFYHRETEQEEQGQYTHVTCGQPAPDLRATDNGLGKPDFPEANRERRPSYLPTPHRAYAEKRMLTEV
Potassium voltage-gated channel subfamily A member 2, sequence (P16389 whole entry): as the sequence (P63142 whole entry) above, with V9A, G198S, D355E counted along it
Potassium voltage-gated channel subfamily A member 4, sequence (P22459 whole entry): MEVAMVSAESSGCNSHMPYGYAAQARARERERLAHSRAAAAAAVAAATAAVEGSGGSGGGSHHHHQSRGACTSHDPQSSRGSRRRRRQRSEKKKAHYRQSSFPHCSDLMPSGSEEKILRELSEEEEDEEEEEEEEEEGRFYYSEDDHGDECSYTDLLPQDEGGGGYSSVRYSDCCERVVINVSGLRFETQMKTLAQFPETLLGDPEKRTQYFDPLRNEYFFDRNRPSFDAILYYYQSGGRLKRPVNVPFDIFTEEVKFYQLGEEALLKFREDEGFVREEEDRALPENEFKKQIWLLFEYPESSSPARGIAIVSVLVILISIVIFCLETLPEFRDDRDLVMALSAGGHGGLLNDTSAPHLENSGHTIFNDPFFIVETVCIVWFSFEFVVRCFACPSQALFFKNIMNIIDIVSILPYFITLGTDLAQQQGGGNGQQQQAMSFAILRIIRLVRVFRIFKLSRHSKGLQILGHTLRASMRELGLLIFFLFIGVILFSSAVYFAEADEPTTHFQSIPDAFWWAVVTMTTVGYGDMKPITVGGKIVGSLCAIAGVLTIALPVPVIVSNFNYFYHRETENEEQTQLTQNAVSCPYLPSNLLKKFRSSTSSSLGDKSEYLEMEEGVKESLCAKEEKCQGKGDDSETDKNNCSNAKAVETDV
Potassium voltage-gated channel subfamily A member 1, sequence (Q09470 whole entry): as the sequence (P10499 whole entry) above, with A9V, I202V, T213N, I449M, A471V, G476A, A480T, T481A, D482N counted along it

Consider `Nc1nc(/C=C/CNC(=O)c2cc3ccccc3[nH]2)c[nH]1`, for which the inhibition result in experiment [1], in experiment [2], in experiment [4], in experiment [7], in [11] and in [13] was “inactive” in each case. Also, the IC50 in [3] is 13 µM; in [5], more than 30 µM; in experiment [8], more than 30 µM; in experiment [9], 21 µM; in experiment [10], more than 30 µM; in experiment [12], 14 µM. In experiment [6], the inhibition amounted to 42%.

As to `COc1ccc2[nH]c(C(=O)NC/C=C/c3c[nH]c(N)n3)cc2c1`, the inhibition entry in experiment [1], in [2], in [4], in experiment [6], in experiment [7] and in experiment [11] was “inactive” in each case. Further, in experiment [13], the inhibition result was “inactive”. The IC50 in experiment [9] is more than 30 µM.

In the case of `CC(C)(C)OC(=O)N1CCC(C(=O)NC/C=C/c2c[nH]c(N)n2)CC1`, the inhibition entry in [1], in [2], in experiment [4], in [6], in [7] and in experiment [11] was “inactive” each time. Further, the inhibition result in experiment [13] was “inactive”. Also, the IC50 in experiment [9] is more than 30 µM.

Regarding `Nc1nc(CCCNC(=O)C2Cc3ccccc3N2)c[nH]1` (stereo not drawn), the inhibition entry in experiment [1], in experiment [2], in [4], in experiment [6], in [7] and in experiment [11] was “inactive” in each case. For the same compound, the inhibition result in [13] is “inactive”. For the same compound, the IC50 in experiment [9] was more than 30 µM.

In the case of `Nc1nc(CCCNC(=O)c2cc3ccccc3[nH]2)c[nH]1`, the inhibition entry in experiment [1], in [2], in [4], in experiment [6], in experiment [7] and in experiment [11] was “inactive” in each case. In experiment [13], the inhibition entry was “inactive”.

Regarding `O=c1ccc2c(OCCCCOc3ccccc3)c3ccoc3cc2o1`, the IC50 in [3] is 0.17 µM; in [5] it was 0.45 µM; in [8], 0.088 µM; in experiment [10], 0.25 µM; in experiment [12], 0.13 µM.

As to `Nc1nc(/C=C/CNC(=O)c2cccnc2)c[nH]1`, the inhibition result in [1], in experiment [2], in [4], in experiment [6], in experiment [7] and in experiment [11] was “inactive” each time. In experiment [13], the inhibition entry was “inactive”. In experiment [9], this compound displayed an IC50 of more than 30 µM.

As for `Nc1nc(/C=C/CNC(=O)C2CCNCC2)c[nH]1`, the inhibition stood at 22% in experiment [1] and 28% in experiment [13]. In addition, the inhibition entry in [2], in [4], in experiment [6], in experiment [7] and in experiment [11] was “inactive” each time. The compound further came in with an IC50 in [9] of more than 30 µM.

With `Nc1nc(CCCNC(=O)c2cc(Br)c(Br)[nH]2)c[nH]1`, the inhibition result in experiment [1], in experiment [2], in experiment [4], in experiment [6], in [7] and in [11] was “inactive” in each case. For the same compound, the inhibition result in experiment [13] is “inactive”. The IC50 in [9] was more than 30 µM.

By inhibition is commonly meant the percentage by which the read-out fell short of the control. For orientation: IC50 means the midpoint of a concentration-inhibition curve. Higher therefore signals lower potency.
